8 molecules from ChEMBL document CHEMBL4837210 (Eur J Med Chem, 2021) can be followed below.

Common to all, as to assay type: functional
Test [1] deals with Streptococcus pyogenes. As to the kind of experiment: Antibacterial activity against erythromycin-susceptible Streptococcus pyogenes clinical isolate 1 assessed as bacterial growth inhibition incubated for 24 hrs by CLSI protocol based broth microdilution method. (Dilution methods test growth across graded concentrations, often in twofold steps.)
For test [2], the system named is Staphylococcus aureus. As to the kind of experiment: Antibacterial activity against methicillin-resistant Staphylococcus aureus ATCC 43300 assessed as inhibition of bacterial growth by broth microdilution method. Conditions: time 24 hrs. In a few lines:
(§1)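 Broth microdilution MIC. A 0.5 McFarland suspension was diluted 10-fold and added at 1.5 × 10⁷ cfu/mL to 2-fold dilutions (0.125–64) in Mueller Hinton broth. Incubated aerobically 24 h at 37 °C. MIC was the lowest concentration with no visible turbidity.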

The subject of the next test is Bacillus pumilus. As to the kind of experiment: Antibacterial activity against penicillin-susceptible Bacillus pumilus CMCC 63202 assessed as bacterial growth inhibition by broth dilution method. The note with it: time 24 hrs. In a few lines: (§2)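 Broth microdilution in Mueller Hinton broth. A 0.5 McFarland suspension was diluted tenfold, giving an inoculum of 1.5 × 10⁷ cfu/mL. This was added to 2-fold serial compound dilutions from […]. Plates were incubated aerobically at 37 °C for 24 h. MIC was the lowest concentration with no visible turbidity.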

Test [3] concerns Staphylococcus aureus. As to the kind of experiment: Antibacterial activity against erythromycin-susceptible Staphylococcus aureus ATCC 25923 assessed as bacterial growth inhibition incubated for 24 hrs by CLSI protocol based broth microdilution method.
Test [4] relates to Staphylococcus epidermidis. As to the kind of experiment: Antibacterial activity against penicillin-resistant Staphylococcus epidermidis assessed as inhibition of bacterial growth measured by broth microdilution method. Conditions: time 24 hrs.
The subject of another test is Bacillus subtilis. As to the kind of experiment: Antibacterial activity against penicillin-susceptible Bacillus subtilis ATCC 9372 assessed as bacterial growth inhibition incubated for 24 hrs by CLSI protocol based broth microdilution method.
Test [5] has as its system Staphylococcus aureus. As to the kind of experiment: Antibacterial activity against penicillin-resistant Staphylococcus aureus assessed as inhibition of bacterial growth measured by broth microdilution method. Conditions: time 24 hrs. In a few lines: as §1
In test [6] the test system is Streptococcus pyogenes. As to the kind of experiment: Antibacterial activity against erythromycin-resistant Streptococcus pyogenes 2 assessed as bacterial growth inhibition incubated for 24 hrs by CLSI protocol based broth microdilution method.
The test system of test [7] is Staphylococcus aureus. As to the kind of experiment: Antibacterial activity against Staphylococcus aureus assessed as inhibition of bacterial growth measured by broth microdilution method. The note with it: time 24 hrs. An outline of the steps:
as §2

The subject of a further test is Escherichia coli. As to the kind of experiment: Antibacterial activity against penicillin-susceptible Escherichia coli ATCC 25922 assessed as inhibition of bacterial growth measured by broth microdilution method. Conditions: time 24 hrs. In a few lines: as §2
A further test concerns Pseudomonas aeruginosa. As to the kind of experiment: Antibacterial activity against penicillin-susceptible Pseudomonas aeruginosa ATCC27853 assessed as bacterial growth inhibition incubated for 24 hrs by CLSI protocol based broth microdilution method.

Broadly, the MIC is the least concentration at which growth counts as inhibited. In the case of `CCCOc1ccc(C#Cc2c3ccccc3[n+](C)c3ccccc23)cc1.[I-]`, the MIC worked out at 16 µg/mL with Streptococcus pyogenes [1]; 4 µg/mL in the test on Staphylococcus aureus [2]; 4 µg/mL in the test with Bacillus pumilus; 4 µg/mL in the test with Staphylococcus aureus [3]; 8 µg/mL in test [4]; 4 µg/mL with Bacillus subtilis. The MIC in the test with Staphylococcus aureus [5] was 16 µg/mL; with Streptococcus pyogenes [6] it was 16 µg/mL; in the test with Staphylococcus aureus [7], 4 µg/mL; with Escherichia coli it was more than 64 µg/mL; in the test on Pseudomonas aeruginosa it was more than 64 µg/mL.

With `C[n+]1c2ccccc2c(/C=C/c2ccc(-c3ccccc3)cc2)c2ccccc21.[I-]`, the minimal inhibitory concentration (MIC) in the test on Streptococcus pyogenes [1] worked out at 0.5 µg/mL; in the test on Staphylococcus aureus [2], 2 µg/mL; in the test with Bacillus pumilus, 2 µg/mL; with Staphylococcus aureus [3], 0.5 µg/mL; in test [4] it was 2 µg/mL; with Bacillus subtilis, 1 µg/mL. Also, the minimum inhibitory concentration (MIC) in the test on Staphylococcus aureus [5] was 4 µg/mL; in the test with Streptococcus pyogenes [6] it was 0.5 µg/mL; with Staphylococcus aureus [7] it was 1 µg/mL; in the test with Escherichia coli, 32 µg/mL; in the test on Pseudomonas aeruginosa it was more than 64 µg/mL.

As to `C[n+]1c2ccccc2c(-n2cccc2)c2ccccc21.[Cl-]`, the MIC in the test with Streptococcus pyogenes [1] was 16 µg/mL; in the test on Staphylococcus aureus [2] it was more than 64 µg/mL; in the test on Bacillus pumilus, 64 µg/mL; with Staphylococcus aureus [3] it was 32 µg/mL; in test [4] it was more than 64 µg/mL; with Bacillus subtilis it was 64 µg/mL. For the same molecule, the MIC with Staphylococcus aureus [5] was 64 µg/mL; in the test with Streptococcus pyogenes [6], 64 µg/mL; in the test on Staphylococcus aureus [7], 64 µg/mL; with Escherichia coli it was more than 64 µg/mL; in the test with Pseudomonas aeruginosa it was more than 64 µg/mL.

With `C[n+]1c2ccccc2c(Nc2ccncn2)c2ccccc21.[Cl-]`, the MIC in the test with Streptococcus pyogenes [1] is more than 64 µg/mL; with Staphylococcus aureus [2], 32 µg/mL; with Bacillus pumilus, 64 µg/mL; in the test with Staphylococcus aureus [3] it was 16 µg/mL; in test [4] it was more than 64 µg/mL; with Bacillus subtilis, 16 µg/mL. The MIC was more than 64 µg/mL in the test with Staphylococcus aureus [5]; more than 64 µg/mL with Streptococcus pyogenes [6]; 32 µg/mL in the test with Staphylococcus aureus [7]; more than 64 µg/mL in the test on Escherichia coli; more than 64 µg/mL in the test on Pseudomonas aeruginosa.

Take `C[n+]1c2ccccc2c(/C=C/c2ccc(Br)cc2)c2ccccc21.[I-]`: the MIC in the test with Streptococcus pyogenes [1] turned out to be 0.25 µg/mL; with Staphylococcus aureus [2], 2 µg/mL; in the test on Bacillus pumilus, 1 µg/mL; in the test with Staphylococcus aureus [3] it was 0.5 µg/mL; in test [4] it was 2 µg/mL; with Bacillus subtilis, 1 µg/mL. Also, the MIC in the test with Staphylococcus aureus [5] was 4 µg/mL; with Streptococcus pyogenes [6], 0.5 µg/mL; in the test with Staphylococcus aureus [7] it was 1 µg/mL; in the test with Escherichia coli, 64 µg/mL; in the test on Pseudomonas aeruginosa, more than 64 µg/mL.

Turning to `CCCCCCNc1c2ccccc2[n+](C)c2ccccc12.[Cl-]`, the MIC was found to be 32 µg/mL with Streptococcus pyogenes [1]; 64 µg/mL in the test on Staphylococcus aureus [2]; 64 µg/mL in the test on Bacillus pumilus; 64 µg/mL with Staphylococcus aureus [3]; 64 µg/mL in test [4]; 64 µg/mL with Bacillus subtilis. For the same molecule, the minimum inhibitory concentration (MIC) with Staphylococcus aureus [5] was 64 µg/mL; in the test on Streptococcus pyogenes [6] it was 32 µg/mL; in the test on Staphylococcus aureus [7], 64 µg/mL; with Escherichia coli, more than 64 µg/mL; with Pseudomonas aeruginosa, more than 64 µg/mL.

For the molecule `C[n+]1c2ccccc2c(-c2ccccc2)c2ccccc21.[I-]`, the MIC in the test with Streptococcus pyogenes [1] was 8 µg/mL; with Staphylococcus aureus [2], more than 64 µg/mL; in the test on Bacillus pumilus, 32 µg/mL; in the test with Staphylococcus aureus [3], 2 µg/mL; in test [4] it was more than 64 µg/mL; with Bacillus subtilis, 16 µg/mL. Moreover, the MIC in the test with Staphylococcus aureus [5] is more than 64 µg/mL; with Streptococcus pyogenes [6], 32 µg/mL; with Staphylococcus aureus [7], 8 µg/mL; in the test on Escherichia coli it was more than 64 µg/mL; with Pseudomonas aeruginosa it was more than 64 µg/mL.

Regarding `CCCCCNc1c2ccccc2[n+](C)c2ccccc12.[Cl-]`, the MIC was 16 µg/mL with Streptococcus pyogenes [1]; more than 64 µg/mL in the test with Staphylococcus aureus [2]; more than 64 µg/mL with Bacillus pumilus; more than 64 µg/mL in the test with Staphylococcus aureus [3]; 64 µg/mL in test [4]; 64 µg/mL in the test with Bacillus subtilis. Moreover, the MIC with Staphylococcus aureus [5] was 64 µg/mL; in the test on Streptococcus pyogenes [6], 32 µg/mL; in the test on Staphylococcus aureus [7], more than 64 µg/mL; in the test on Escherichia coli, more than 64 µg/mL; with Pseudomonas aeruginosa, more than 64 µg/mL.
